# Measurements: ChEMBL document CHEMBL1255569, “Synthesis of ester prodrugs of 9-(S)-[3-hydroxy-2-(phosphonomethoxy)propyl]-2,6-diaminopurine (HPMPDAP) as anti-poxvirus agents” (J Med Chem, 2010)
# Columns and labels:
# [1] = Cytotoxicity against HEL assessed as change in cell morphology; assay type: cell-based; conditions: human, HEL cells
# Summary of the method: (§1)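 Microscopic inspection of cultures exposed to test compounds. MCC is the minimum compound concentration causing a microscopically detectable alteration of cell morphology.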
# [2] = system: Human betaherpesvirus 5; test: Antiviral activity against Human cytomegalovirus Davis infected in HEL assessed as reduction in virus-induce cytopathicity; assay type: functional, organism-based; conditions: Human betaherpesvirus 5, Davis
# [3] = system: Vaccinia virus; test: Antiviral activity against Vaccinia virus infected in HEL assessed as reduction in virus-induce cytopathicity; assay type: functional, organism-based; conditions: Orthopoxvirus vaccinia
# [4] = system: Human alphaherpesvirus 3; test: Antiviral activity against acyclovir-resistant VZV OKA infected in HEL assessed as reduction in virus-induce cytopathicity; conditions: Human alphaherpesvirus 3, OKA
# [5] = system: Human betaherpesvirus 5; test: Antiviral activity against Human cytomegalovirus AD169 infected in HEL assessed as reduction in virus-induce cytopathicity; assay type: functional, organism-based; conditions: Human betaherpesvirus 5, AD169
# [6] = system: Human alphaherpesvirus 2; test: Antiviral activity against […] infected in HEL assessed as reduction in virus-induce cytopathicity; assay type: functional, organism-based; conditions: Human alphaherpesvirus 2, strain G
# [7] = Cytotoxicity against HEL; assay type: cell-based; conditions: human, HEL cells
# Summary of the method: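 HEL cells were seeded at 5 × 10³ cells/well and allowed to proliferate for 24 h, then given medium with graded compound concentrations. After 3 days at 37 °C, cells were counted with a Coulter counter. CC50 (μM) is the concentration halving proliferation relative to untreated controls, estimated from plots of cell number (% of control) against concentration.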
# [8] = system: Human alphaherpesvirus 1; test: Antiviral activity against HSV1 KOS infected in HEL assessed as reduction in virus-induce cytopathicity; assay type: functional, organism-based; conditions: Human alphaherpesvirus 1, KOS
# [9] = system: Human betaherpesvirus 6; test: Antiviral activity against Human herpesvirus 6 infected in HEL assessed as reduction in virus-induce cytopathicity; assay type: functional, organism-based
# [10] = system: Human alphaherpesvirus 1; test: Antiviral activity against acyclovir-resistant HSV1 KOS infected in HEL assessed as reduction in virus-induce cytopathicity; assay type: functional, organism-based; conditions: Human alphaherpesvirus 1, KOS
# [11] = Cytotoxicity against human HSB2 cells assessed as change in cell morphology; assay type: cell-based, CCRF-HSB-2; summary of the method: as §1
# [12] = system: Human alphaherpesvirus 3; test: Antiviral activity against acyclovir-resistant VZV 07/1 infected in HEL assessed as reduction in virus-induce cytopathicity; conditions: Human alphaherpesvirus 3, 07/1
smiles,measurement,setting,value
CCCCCCCCCCCCCCCCCCOCCO[P@]1(=O)CO[C@@H](Cn2cnc3c(N)nc(N)nc32)CO1,MCC,[1],6.7 µM
same,EC50,[2],0.0034 µM
same,EC50,[3],0.052 µM
same,EC50,[4],0.045 µM
same,EC50,[5],0.015 µM
same,EC50,[6],0.037 µM
same,CC50,[7],129 µM
same,EC50,[8],0.03 µM
same,EC50,[9],> 42 µM
same,EC50,[10],0.017 µM
same,MCC,[11],0.5 µM
same,EC50,[12],0.01 µM
CCCCOC(=O)c1ccccc1OP1(=O)CO[C@@H](Cn2cnc3c(N)nc(N)nc32)CO1 (some centres undefined),MCC,[1],103 µM
same,EC50,[2],6.8 µM
same,EC50,[3],2.3 µM
same,EC50,[4],0.53 µM
same,EC50,[5],11.5 µM
same,EC50,[6],3.76 µM
same,CC50,[7],168 µM
same,EC50,[8],5.36 µM
same,EC50,[9],> 205 µM
same,EC50,[10],3.1 µM
same,MCC,[11],≥ 205 µM
same,EC50,[12],0.12 µM
CC(C)(C)C(=O)OCOP(=O)(O)CO[C@H](CO)Cn1cnc2c(N)nc(N)nc21,MCC,[1],> 227 µM
same,EC50,[2],11.6 µM
same,EC50,[3],1.63 µM
same,EC50,[4],0.79 µM
same,EC50,[5],12.9 µM
same,EC50,[6],3.15 µM
same,CC50,[7],≥ 227 µM
same,EC50,[8],2.76 µM
same,EC50,[9],30.6 µM
same,EC50,[10],2.95 µM
same,MCC,[11],227 µM
same,EC50,[12],0.34 µM
CC(C)OC(=O)[C@@H](CO[P@@]1(=O)CO[C@@H](Cn2cnc3c(N)nc(N)nc32)CO1)NC(=O)[C@@H](N)C(C)C,MCC,[1],> 177 µM
same,EC50,[2],22.1 µM
same,EC50,[3],2.62 µM
same,EC50,[4],1.06 µM
same,EC50,[5],15.2 µM
same,EC50,[6],1.42 µM
same,CC50,[7],148 µM
same,EC50,[8],7.97 µM
same,EC50,[9],> 177 µM
same,EC50,[10],7.1 µM
same,MCC,[11],> 177 µM
same,EC50,[12],0.25 µM
Nc1nc(N)c2ncn(C[C@H]3COP(=O)(OCC(F)(F)F)CO3)c2n1 (some centres undefined),MCC,[1],> 239 µM
same,EC50,[2],24.4 µM
same,EC50,[3],2.08 µM
same,EC50,[4],0.62 µM
same,EC50,[5],19.1 µM
same,EC50,[6],1.91 µM
same,CC50,[7],≥ 219 µM
same,EC50,[8],6.57 µM
same,EC50,[9],177 µM
same,EC50,[10],4.78 µM
same,MCC,[11],> 239 µM
same,EC50,[12],0.17 µM
Nc1nc(N)c2ncn(C[C@@H](CO)OCP(=O)(O)OCC(F)(F)F)c2n1,MCC,[1],> 250 µM
same,EC50,[2],54.2 µM
same,EC50,[3],7.95 µM
same,EC50,[4],2.27 µM
same,EC50,[5],44 µM
same,EC50,[6],10.7 µM
same,CC50,[7],> 250 µM
same,EC50,[8],5.6 µM
same,EC50,[9],> 62 µM
same,EC50,[10],5 µM
same,MCC,[11],> 62 µM
same,EC50,[12],0.43 µM
CC(C)OC(=O)[C@@H](CO[P@]1(=O)CO[C@@H](Cn2cnc3c(N)nc(N)nc32)CO1)NC(=O)[C@@H](N)C(C)C,MCC,[1],≥ 177 µM
same,EC50,[2],7.1 µM
same,EC50,[3],2.02 µM
same,EC50,[4],0.73 µM
same,EC50,[5],12 µM
same,EC50,[6],2.3 µM
same,CC50,[7],159 µM
same,EC50,[8],5.58 µM
same,EC50,[9],> 177 µM
same,EC50,[10],3.52 µM
same,MCC,[11],177 µM
same,EC50,[12],0.2 µM
Nc1nc(N)c2ncn(C[C@@H](CO)OCP(=O)(O)O)c2n1,MCC,[1],> 314 µM
same,EC50,[2],6.4 µM
same,EC50,[3],0.5 µM
same,EC50,[4],0.22 µM
same,EC50,[5],11.2 µM
same,EC50,[6],2.83 µM
same,CC50,[7],> 314 µM
same,EC50,[8],2.86 µM
same,EC50,[9],17.6 µM
same,EC50,[10],1.35 µM
same,MCC,[11],126 µM
same,EC50,[12],0.0082 µM
CC(C)(C)C(=O)OCOP1(=O)CO[C@@H](Cn2cnc3c(N)nc(N)nc32)CO1 (some centres undefined),MCC,[1],≥ 231 µM
same,EC50,[2],6.8 µM
same,EC50,[3],0.183 µM
same,EC50,[4],0.3 µM
same,EC50,[5],6.94 µM
same,EC50,[6],1.34 µM
same,CC50,[7],≥ 201 µM
same,EC50,[8],2.22 µM
same,EC50,[9],7.63 µM
same,EC50,[10],2.41 µM
same,MCC,[11],62.5 µM
same,EC50,[12],0.093 µM
Nc1nc2c(ncn2COC(CO)CO)c(=O)[nH]1 [GANCICLOVIR],MCC,[1],≥ 392 µM
same,EC50,[2],10.2 µM
same,EC50,[5],9.4 µM
same,CC50,[7],1080 µM
O=c1[nH]c(=O)n([C@H]2C[C@H](O)[C@@H](CO)O2)cc1/C=C/Br [BRIVUDINE],CC50,[1],> 300 µM
same,EC50,[4],0.016 µM
same,EC50,[6],75.3 µM
same,CC50,[7],339 µM
same,EC50,[8],0.03 µM
same,EC50,[10],> 150 µM
same,EC50,[12],137 µM
